Inhibition of growth and MIC data for 17 molecules are collected here from ChEMBL document CHEMBL3098130, “Discovery of Novel Putative Inhibitors of UDP-GlcNAc 2-Epimerase as Potent Antibacterial Agents” (ACS Med Chem Lett, 2013).

≈ marks a conversion by molar mass, not a printed value.

Common to all, as to assay type: functional
Test [1] relates to Bacillus anthracis. Nature of the test: Antibacterial activity against Bacillus anthracis Sterne assessed as growth inhibition at 10 uM measured every 2 mins for 16 to 20 hrs by spectramax 96-well plate reader analysis. The following applies: read-out: GI.
For test [2], the system named is Bacillus anthracis. Nature of the test: Antibacterial activity against Bacillus anthracis Sterne assessed as growth inhibition at 3 uM measured every 2 mins for 16 to 20 hrs by spectramax 96-well plate reader analysis. The following applies: read-out: GI.
Test [3] has as its system Staphylococcus aureus. Nature of the test: Antibacterial activity against methicillin-resistant Staphylococcus aureus assessed as growth inhibition at 3 uM measured every 2 mins for 16 to 20 hrs by spectramax 96-well plate reader analysis. The following applies: read-out: GI.
The test system of test [4] is Staphylococcus aureus. In words: Antibacterial activity against methicillin-resistant Staphylococcus aureus assessed as growth inhibition at 30 uM measured every 2 mins for 16 to 20 hrs by spectramax 96-well plate reader analysis. The following applies: read-out: GI.
For test [5], the system named is Staphylococcus aureus. Nature of the test: Antibacterial activity against methicillin-resistant Staphylococcus aureus assessed as growth inhibition at 10 uM measured every 2 mins for 16 to 20 hrs by spectramax 96-well plate reader analysis. The following applies: read-out: GI.
Test [6] deals with Bacillus anthracis. In words: Antibacterial activity against Bacillus anthracis Sterne assessed as growth inhibition at 30 uM measured every 2 mins for 16 to 20 hrs by spectramax 96-well plate reader analysis. The following applies: read-out: GI.
Another test deals with Bacillus subtilis. In words: Antibacterial activity against Bacillus subtilis 19659 assessed as growth inhibition measured for 3 days by broth microdilution method. The method, boiled down:
(§1)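 MIC by broth microdilution against a panel of Gram-positive and Gram-negative strains (ATCC-type numbers where given). Run in triplicate on three different days.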

Test [7] has as its system Staphylococcus aureus. In words: Antibacterial activity against Staphylococcus aureus 13709 assessed as growth inhibition measured for 3 days by broth microdilution method. The method, boiled down:
as §1

Setting [8] is: Bacillus subtilis, 19659, 72 h, read-out: MIC.
The mark [9] stands for this setting: Staphylococcus aureus, 13709, 72 h, read-out: MIC.

Turning to `O=C(O)C(Cc1ccccc1)N1C(=O)/C(=C\c2ccc(-c3cccc(Cl)c3)o2)NC1=S` (stereo unspecified), the inhibition of growth at 10 µM in the test on Bacillus anthracis [1] and in the test with Staphylococcus aureus [5] was 0% each time. In addition, the figures for the inhibition of growth at 3 µM in the test with Bacillus anthracis [2] and with Staphylococcus aureus [3] were 10% and 0%, respectively. Moreover, the inhibition of growth at 30 µM is 10% in the test with Staphylococcus aureus [4] and 90% with Bacillus anthracis [6].
In the case of `O=C(O)C(Cc1ccccc1)N1C(=O)/C(=C\c2ccc(-c3ccc(Br)cc3)o2)NC1=S` (stereo unspecified), the inhibition of growth at 10 µM in the test with Bacillus anthracis [1] is 100%; in the test with Staphylococcus aureus [5], 90%. The inhibition of growth at 3 µM turned out to be 70% in the test on Bacillus anthracis [2] and 10% in the test on Staphylococcus aureus [3]. In addition, the results for the inhibition of growth at 30 µM with Staphylococcus aureus [4] and in the test on Bacillus anthracis [6] were 90% and 100%, respectively.
Turning to `O=C(O)C(Cc1ccccc1)N1C(=O)/C(=C\c2ccc(-c3ccc(I)cc3)o2)NC1=S` (stereo unspecified), the inhibition of growth at 10 µM was 100% in the test on Bacillus anthracis [1] and 90% in the test on Staphylococcus aureus [5]. In addition, the inhibition of growth at 3 µM was 50% in the test on Bacillus anthracis [2] and 0% in the test on Staphylococcus aureus [3]. Further, the results for the inhibition of growth at 30 µM in the test with Staphylococcus aureus [4] and with Bacillus anthracis [6] were 90% and 100%, respectively.
Regarding `O=C(O)C(Cc1ccccc1)N1C(=O)/C(=C\c2ccc(-c3ccc(OC(F)(F)F)cc3)o2)NC1=S` (stereo unspecified), the inhibition of growth at 10 µM was 100% in the test on Bacillus anthracis [1] and 10% in the test with Staphylococcus aureus [5]. The inhibition of growth at 3 µM in the test on Bacillus anthracis [2] turned out to be 10%; in the test with Staphylococcus aureus [3] it was 0%. Also, the inhibition of growth at 30 µM in the test with Staphylococcus aureus [4] and in the test on Bacillus anthracis [6] was 100% throughout.
For the molecule `O=C(O)C(Cc1ccccc1)N1C(=O)/C(=C\c2ccc(-c3ccc(Cl)c(Cl)c3)s2)NC1=S` (stereo unspecified), the inhibition of growth at 10 µM in the test on Bacillus anthracis [1] was 110%; in the test on Staphylococcus aureus [5] it was 10%. The inhibition of growth at 3 µM in the test with Bacillus anthracis [2] is 0%; with Staphylococcus aureus [3] it was 10%. Further, the inhibition of growth at 30 µM came out at 40% in the test with Staphylococcus aureus [4] and 90% in the test with Bacillus anthracis [6].
For the molecule `O=C(O)C(Cc1ccccc1)N1C(=O)/C(=C\c2ccc(-c3ccc(Cl)c(Cl)c3)o2)NC1=S` (stereo unspecified), the results for the inhibition of growth at 10 µM with Bacillus anthracis [1] and in the test on Staphylococcus aureus [5] were 110% and 90%, respectively. Moreover, the inhibition of growth at 3 µM in the test with Bacillus anthracis [2] was 110%; with Staphylococcus aureus [3], 20%. Moreover, the figures for the inhibition of growth at 30 µM with Staphylococcus aureus [4] and in the test with Bacillus anthracis [6] were 100% and 110%, respectively.
For the molecule `O=C(O)C(Cc1ccccc1)N1C(=O)/C(=C\c2ccc(-c3ccc(Br)c(Cl)c3)o2)NC1=S` (stereo unspecified), the inhibition of growth at 10 µM in the test on Bacillus anthracis [1] and with Staphylococcus aureus [5] was 100% throughout. The inhibition of growth at 3 µM with Bacillus anthracis [2] was 100%; in the test on Staphylococcus aureus [3], 20%. In addition, the inhibition of growth at 30 µM with Staphylococcus aureus [4] and in the test with Bacillus anthracis [6] was 100% throughout.
Consider `COc1ccc(-c2ccc(/C=C3/NC(=S)N(C(Cc4ccccc4)C(=O)O)C3=O)s2)cc1` (stereo unspecified), for which the inhibition of growth at 10 µM in the test on Bacillus anthracis [1] is 0%; with Staphylococcus aureus [5], 10%. Also, the inhibition of growth at 3 µM in the test on Bacillus anthracis [2] and in the test with Staphylococcus aureus [3] was 0% throughout. Further, the inhibition of growth at 30 µM stood at 20% in the test with Staphylococcus aureus [4] and 100% in the test on Bacillus anthracis [6].
With `O=C(O)C(Cc1ccccc1)N1C(=O)/C(=C\c2ccc(-c3ccc(F)cc3)s2)NC1=S` (stereo unspecified), the inhibition of growth at 10 µM in the test on Bacillus anthracis [1] was found to be 10%; in the test with Staphylococcus aureus [5], 20%. Besides, the inhibition of growth at 3 µM came out at 0% in the test on Bacillus anthracis [2] and 20% in the test on Staphylococcus aureus [3]. The inhibition of growth at 30 µM in the test with Staphylococcus aureus [4] was 50%; in the test on Bacillus anthracis [6], 100%.
Regarding `O=C(O)C(Cc1ccccc1)N1C(=O)/C(=C\c2ccc(-c3ccc(Cl)cc3)s2)NC1=S` (stereo unspecified), the inhibition of growth at 10 µM with Bacillus anthracis [1] amounted to 100%; with Staphylococcus aureus [5], 0%. The inhibition of growth at 3 µM in the test with Bacillus anthracis [2] and in the test on Staphylococcus aureus [3] was 0% each time. Further, the inhibition of growth at 30 µM worked out at 90% in the test with Staphylococcus aureus [4] and 100% with Bacillus anthracis [6].
Turning to `O=C(O)C(Cc1ccccc1)N1C(=O)/C(=C\c2ccc(-c3ccc(Br)cc3)s2)NC1=S` (stereo unspecified), the values for the inhibition of growth at 10 µM with Bacillus anthracis [1] and with Staphylococcus aureus [5] were 100% and 90%, respectively. Moreover, the inhibition of growth at 3 µM in the test with Bacillus anthracis [2] is 80%; with Staphylococcus aureus [3], 20%. Further, the values for the inhibition of growth at 30 µM in the test on Staphylococcus aureus [4] and in the test with Bacillus anthracis [6] were 90% and 100%, respectively.
`O=C(O)[C@@H](Cc1ccccc1)N1C(=O)/C(=C/c2ccc(-c3ccc(Cl)c(Cl)c3)o2)NC1=S`: the MIC in the test with Bacillus subtilis (setting [8]) and with Staphylococcus aureus [7] (setting [9]) was 6.8 µM (≈ 3.31 µg/mL) each time.
Take `O=C(O)[C@H](Cc1ccccc1)N1C(=O)/C(=C/c2ccc(-c3ccc(Cl)c(Cl)c3)o2)NC1=S`: the MIC in the test on Bacillus subtilis (setting [8]) and in the test on Staphylococcus aureus [7] (setting [9]) was 6.8 µM (≈ 3.31 µg/mL) each time.
On to `O=C(O)[C@@H](Cc1ccccc1)N1C(=O)/C(=C\c2ccc(-c3ccc(Cl)c(Cl)c3)o2)NC1=S`, for which the MIC with Bacillus subtilis (setting [8]) and with Staphylococcus aureus [7] (setting [9]) was 6.8 µM (≈ 3.31 µg/mL) throughout.
As for `O=C(O)[C@H](Cc1ccccc1)N1C(=O)/C(=C\c2ccc(-c3ccc(Cl)c(Cl)c3)o2)NC1=S`, the MIC in the test with Bacillus subtilis and in the test with Staphylococcus aureus [7] was 6.8 µM (≈ 3.31 µg/mL) in each case.
On to `O=C(O)C(Cc1ccccc1)N1C(=O)/C(=C\c2ccc(-c3ccccc3)o2)NC1=S` (stereo unspecified), for which the inhibition of growth at 10 µM with Bacillus anthracis [1] and in the test on Staphylococcus aureus [5] was 10% in each case. The inhibition of growth at 3 µM in the test with Bacillus anthracis [2] and in the test on Staphylococcus aureus [3] was 0% each time. Also, the inhibition of growth at 30 µM with Staphylococcus aureus [4] came out at 10%; in the test on Bacillus anthracis [6] it was 20%.
On to `O=C(O)C(Cc1ccccc1)N1C(=O)/C(=C\c2ccc(-c3ccc(Cl)cc3)o2)NC1=S` (stereo unspecified), for which the inhibition of growth at 10 µM with Bacillus anthracis [1] turned out to be 70%; in the test with Staphylococcus aureus [5] it was 20%. Moreover, the inhibition of growth at 3 µM was found to be 0% with Bacillus anthracis [2] and 10% in the test with Staphylococcus aureus [3]. In addition, the inhibition of growth at 30 µM with Staphylococcus aureus [4] came out at 90%; in the test on Bacillus anthracis [6] it was 100%.
